RGS4 block – inhibitors of human RGS4; B-score at 10 µM; P49798; 0.45% of 310,000 active; HEK293 M3R/RGS4 inducible, Fluo-4 calcium flux; stronger effect = higher value; triggered by carbachol at its EC20;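 active = B-score, a plate-corrected calcium signal, over three deviations above library mean, with baseline fluorescence within five deviations of library mean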;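 note: RGS4 expression induced by doxycycline in cells with stable M3 receptor; B-score is computed from the integrated fluorescence ratio over baseline after carbachol; higher B-score means a larger calcium signal and so more RGS4 inhibition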
Target sequence (P49798 whole entry, looked up): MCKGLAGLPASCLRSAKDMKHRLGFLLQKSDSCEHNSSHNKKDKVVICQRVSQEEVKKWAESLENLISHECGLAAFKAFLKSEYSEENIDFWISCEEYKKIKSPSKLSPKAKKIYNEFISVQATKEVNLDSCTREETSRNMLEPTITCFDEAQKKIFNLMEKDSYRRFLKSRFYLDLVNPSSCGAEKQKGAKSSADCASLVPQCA
MrgX1 allo act – allosterically activates human MrgX1 receptor signaling | MrgX1-HEK293, Fluo-4 calcium flux, FDSS; stronger effect = higher value | B-score at 10 µM | 0.63% of 310,000 active;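 active = plate-corrected calcium response at least 3 library SD above typical, normal starting fluorescence, not activating the receptor alone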;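 note: compound read alongside a low EC10 to EC30 dose of BAM8-22 agonist; peak minus trough fluorescence over baseline measured at the second addition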
PHOSPHO1 inh – blocks human PHOSPHO1 phosphatase activity; 1.1% of 290,000 active; AID 1565; inhibition, % at 13.3 µM; Q8TCT1; recombinant PHOSPHO1, absorbance phosphatase assay; in the data active = inhibition above about 60%
Target sequence (Q8TCT1 whole entry, looked up): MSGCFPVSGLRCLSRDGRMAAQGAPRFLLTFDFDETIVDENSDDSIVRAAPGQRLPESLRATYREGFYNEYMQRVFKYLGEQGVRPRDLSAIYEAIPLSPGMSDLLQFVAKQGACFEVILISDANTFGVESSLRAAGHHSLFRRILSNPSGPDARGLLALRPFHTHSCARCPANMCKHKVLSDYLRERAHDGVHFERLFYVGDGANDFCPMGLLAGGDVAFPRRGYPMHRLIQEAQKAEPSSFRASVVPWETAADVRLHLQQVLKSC
MrgX1 agonist – human MrgX1 receptor agonism, primary screen; MrgX1-HEK293 cells, Fluo-4 calcium fluorescence, agonist mode; stronger effect = higher value; B-score at 10 µM; 0.44% of 310,000 active; AID 588627;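 active = calcium response B-score plate-corrected fluorescence ratio at least 3 library SD, with starting fluorescence B-score inside 5 SD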
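Material: MrgX1-expressing HEK293 cells / Dosing: compound as first of three additions / Incubation: overnight seeding, then 1 h dark dye loading / Signal: Fluo-4 NW calcium fluorescence / Evaluation: B-scored fluorescence response ratio / Benchmarks: positive and negative control wells on each plate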
RGS4 pot – potentiators or activators of RGS4; HEK293 M3R/inducible RGS4, carbachol calcium flux Fluo4; stronger effect = lower value; B-score at 10 µM; AID 463111; 0.92% of 310,000 active;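 active = B-score of the integrated calcium signal more than 4 SD below the library mean, with starting fluorescence not abnormally high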;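 note: negative B-score means reduced calcium response which marks RGS4 activation or potentiation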
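Detection: kinetic calcium fluorescence imaging with Fluo4-AM dye, 2 µM / Material: HEK293 cells with stable M3R and inducible RGS4 / Schedule: recording 10 s baseline at 1 Hz, 100 s post-agonist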
MrgX1 antag – blocks BAM8-22 activation of human MrgX1 receptor. MRGX1-HEK293 calcium flux, Fluo-4, BAM8-22 antagonism; stronger effect = lower value. B-score at 10 µM. 1.3% of 310,000 active. AID 588676;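 active = calcium-response B-score plate-corrected more than 3 library SD below zero, starting fluorescence within 5 deviations, no agonist response on first addition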;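 note: peak minus trough fluorescence over baseline after final BAM8-22 challenge near maximal dose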
MrgX1 PAM conf – confirmation of human MrgX1 receptor positive allosteric modulators; shares compounds with MrgX1 allo act; MrgX1-HEK293, Fluo-4 calcium fluorescence, FDSS; activation (ratio percentage), % at 10 µM; 13% of 1,200 active; AID 602413;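 active = ratio at least 3 SD above the weak peptide control, stable starting fluorescence, no direct agonism earlier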;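 note: compound followed by low BAM8-22 agonist challenge near EC20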
HEK293 Ca flux – MrgX1 antagonist counter-screen hit in parental HEK293 cells; 2% of 4,000 active; shares compounds with MrgX1 antag; Fluo-4 calcium fluorescence, FDSS; fluorescence ratio F(max-min)/F0 at 10 µM;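 active = duplicate-averaged calcium fluorescence ratio at least three times the standard deviation of buffer wells, a nonspecific response in parental cells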
HEK293 Ca counter – activity in parental HEK293 cells without MrgX1 | shares compounds with MrgX1 antag | parental HEK293 calcium flux, Fluo-4 fluorescence ratio; stronger effect = higher value | fluorescence ratio F(max-min)/F0 at 10 µM | 0.4% of 4,000 active;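 active = calcium fluorescence ratio, averaged over duplicates, at least 3 SD of the buffer-well ratio, meaning a nonspecific response in receptor-free cells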;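 note: untransfected parental HEK293 lacking MrgX1 used as counterscreen for MrgX1 allosteric activators; fluorescence change taken during the second addition on a kinetic imager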
HEK293 Ca cntr2 – activity in parental HEK293 cells lacking MrgX1 receptor. AID 624115. shares compounds with MrgX1 antag. Fluo-4 calcium fluorescence (FDSS); stronger effect = higher value. 8.7% of 4,000 active. fluorescence ratio F(max-min)/F0 at 10 µM;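 active = calcium fluorescence ratio at least three times the spread of buffer wells, meaning a non-specific response in parental cells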
The depositor's hits bear a star; i = inactive; / = no result shown. Most compounds without a hit are left out; they make up all but 4.5% or so of the library.

SMILES	RGS4 block	MrgX1 allo act	PHOSPHO1 inh	MrgX1 agonist	RGS4 pot	MrgX1 antag	MrgX1 PAM conf	HEK293 Ca flux	HEK293 Ca counter	HEK293 Ca cntr2
CCN1CC2=C(OC(N)=C(C#N)C2c2cccs2)/C(=C/c2cccs2)C1 (stereo not drawn)	i	8.2*	4	i	i	i	i	i	i	i
COc1ccc(S(=O)(=O)n2nc(OC(C)=O)cc2N(C(C)=O)C(C)=O)cc1	i	13*	-37	i	i	i	i	i	i	i
CCOC(=O)c1c(C)nc(-c2ccccc2)nc1N	i	7.4*	7	i	i	i	i	i	i	i
O=C(CCC1CCN(Cc2ccccc2O)CC1)NC1CC1	i	8.1*	14	i	i	i	i	i	i	i
CC(=O)Nc1ccc(NC(=O)c2ccc(CN3CCc4ccccc4C3)cc2)cc1	i	i	14	i	i	i	/	/	/	/
CC1Sc2ccc(Cl)cc2-c2nc(N)ncc21 (stereo not drawn)	i	11*	-15	i	i	i	i	i	i	i
COc1ccc(NC(=S)N(CCN2CCCCC2)Cc2ccco2)cc1	i	10*	-27	i	i	i	i	i	i	i
COc1ccc(/C=C/C(O)=C2/C(=O)N(C)C3(C)CC2c2ccccc2O3)cc1 (stereo not drawn)	i	i	21	i	i	i	/	/	/	/
COc1ccc(CNC(=O)CSCc2ccccc2Cl)cc1	i	i	-7	i	i	i	/	/	/	/
CCc1cccc(C)c1NC(=O)CN(C)S(=O)(=O)c1ccc(-c2ccc(=O)[nH]n2)s1	i	i	50	i	i	i	/	/	/	/
O=C(CCC1CCCC1)N=C1SC2CS(=O)(=O)CC2N1c1ccccc1F (stereo not drawn)	i	i	13	i	i	i	/	/	/	/
Cc1ccc(S(=O)(=O)NC(C(=O)Oc2ccc3ccc(=O)oc3c2)c2ccccc2)cc1 (stereo not drawn)	i	i	0	i	i	i	/	/	/	/
COc1ccc(NC(=S)NNC(=O)COc2ccc(Cl)cc2Cl)cc1	i	i	2	i	i	i	/	/	/	/
CCS(=O)(=O)N1CCC(C(=O)Oc2ccc(C)c(C)c2)CC1	i	i	/	i	i	i	/	/	/	/
O=C(c1ccc(C(=O)N2CCCc3ccccc32)s1)N1CCCc2ccccc21	i	i	13	i	i	i	/	/	/	/
O=C(O)CSc1nnnn1-c1ccccc1	i	i	-5	i	i	i	/	/	/	/
COc1ccc(C)cc1NC(=O)c1cccc(-c2ccc(OC(C)=O)cc2)c1	i	i	26	i	i	i	/	/	/	/
O=[N+]([O-])c1ccc(Cl)c(S(=O)(=O)Nc2ccc(-c3ccc(N4CCCC4)nn3)cc2)c1	i	i	/	i	i	i	/	/	/	/
C#CCOC(=O)CCCC(=O)NCCCCCCCC	i	i	44	i	i	i	/	/	/	/
COc1cc(OC)c(C(=O)NCCCn2ccnc2)cc1OC	i	6.5*	32	i	i	i	i	i	i	i
Nn1c(-c2cccs2)nc2sc3c(c2c1=O)CCCC3	i	i	21	i	i	i	/	/	/	/
CCC(=O)N(CCc1ccccc1)Cc1cc2cc(OC)ccc2[nH]c1=O	i	10*	48	i	i	i	i	i	i	i

Screening data (PubChem BioAssay)
